Sampled rows, rich in hits. Any-hit rate of the full collection: about 2.2%.
ERp5 block – inhibitors of ERp5-driven insulin aggregation, primary screen, biochemical, turbidity, absorbance 650 nm, single point; Protein disulfide-isomerase A6 (Homo sapiens), Q15084; 90 min; inhibition, % at 9.99 µM; 350,000 tested, 0.05% active; AID 651711, 2012;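 active = mean replicate inhibition above about 25%, with every replicate also reaching it, limit read from the data, passing the limit was not always enough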
FN deposition inh – inhibitors of fibronectin matrix deposition, primary screen, AH1F cells, Alexa488-fibronectin fluorescence, plate reader; AID 743247, 2014; 350,000 tested, 0.086% active; inhibition, % at 12.6 µM; AH1F fibroblasts, overnight;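 active = mean inhibition across replicates of 30% or more, regardless of how many single replicates reach that level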;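 also: positive control wells lacked labelled fibronectin entirely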
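Assay system: AH1F fibroblasts / Quantity: 10000 cells per well / Medium: DMEM plus 2% serum, read in PBS / Reagent: labelled fibronectin 24 nM / Dosing: single dose, pinned / Times: 1 h cell attachment, overnight exposure to compound and label / Signal: fluorescence, ex 485 nm, em 525 nm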
PvdQ acylase – P. aeruginosa PvdQ acylase inhibitors, primary screen, biochemical, fluorescence, plate reader and imaging, single point | purified PvdQ acylase | inhibition, % at 10 µM | 340,000 tested, 0.063% active | AID 488965, 2010; in the data active = inhibition above about 30%, passing the limit was not always enough;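 also: 0% = vehicle neutral wells and 100% = reference inhibitor wells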
Env fusion inh – inhibitors of HIV-1 Env-driven cell-cell fusion, primary screen, HeLa-JRFL effector, CEM21 target cells, luciferase. inhibition, % at 12.3 µM. 360,000 tested, 1.1% active;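 active = mean replicate inhibition score of at least 50 and every replicate individually at or above 50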;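 also: 0% = plate neutral controls and 100% = maraviroc near 300 nM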
Ecoli rRNA inh – reduced GFP signal of wild-type E. coli, primary screen, bacterial rRNA inhibitor project, GFP/RFP fluorescence, OD600, single point. GFP signal change (wild-type ribosome), % (no concentration beside the values). 350,000 tested, 1.6% active. E. coli WT GFP vs humanized-ribosome RFP mutants, 24 h; active compounds read low; DMSO median 0, no signal -100. AID 720706, 2013;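 active = significant combined selectivity score with lowered wild-type GFP, culture density cut under 30%, mutant RFP and density less affected; inactive = any of these conditions unmet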
PDI inh – inhibitors of human PDI, primary screen, biochemical, turbidity, single point, plate reader; Protein disulfide-isomerase (Homo sapiens), P07237; PDI insulin aggregation turbidity, A650, 90 min; inhibition, % at 10 µM; 350,000 tested, 0.052% active;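 active = mean inhibition across replicates of 30% or more, whatever share of single replicates reach that level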
Target sequence (P07237 whole entry, looked up): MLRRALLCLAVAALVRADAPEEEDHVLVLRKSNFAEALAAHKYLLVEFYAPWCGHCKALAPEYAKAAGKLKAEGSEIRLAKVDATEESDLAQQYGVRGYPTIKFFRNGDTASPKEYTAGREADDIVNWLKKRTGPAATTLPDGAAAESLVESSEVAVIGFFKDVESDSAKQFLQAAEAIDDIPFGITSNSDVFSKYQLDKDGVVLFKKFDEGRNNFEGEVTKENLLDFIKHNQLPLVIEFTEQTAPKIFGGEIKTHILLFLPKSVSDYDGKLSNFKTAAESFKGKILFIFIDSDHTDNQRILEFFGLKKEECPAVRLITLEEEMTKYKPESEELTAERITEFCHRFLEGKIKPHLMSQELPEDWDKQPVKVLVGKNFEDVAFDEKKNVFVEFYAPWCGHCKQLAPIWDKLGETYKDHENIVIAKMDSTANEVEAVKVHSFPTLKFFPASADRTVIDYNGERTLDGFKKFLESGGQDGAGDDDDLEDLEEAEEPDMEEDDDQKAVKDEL
Starred values were filed as active, the others as inactive; [ ] = remark or other dose.

Results for O=C(CSCc1ccccc1)N/N=C/c1ccccc1OCc1ccccc1 ?
ERp5 block: 6.2; PvdQ acylase: -11.7; Ecoli rRNA inh: -26.6*; PDI inh: -4.7

Results for CCCC#Cc1cnc2c(c1)C(=O)N([C@H](C)CO)C[C@H](C)[C@@H](CN(C)Cc1ccc3c(c1)OCO3)O2 ?
ERp5 block: 1.8; Env fusion inh: 3.0[16.7 µM]; Ecoli rRNA inh: -0.3

What do the screens show for `CC(C)CC#Cc1ccc2c(c1)O[C@H](CN(C)C(=O)C1CCCCC1)[C@@H](C)CN([C@H](C)CO)S2(=O)=O`?
ERp5 block: -4.2; FN deposition inh: -9.4; Env fusion inh: -0.8[16.7 µM]; Ecoli rRNA inh: -0.4

How did C/C(=N\NC(=O)c1cc(-c2ccc(Cl)s2)[nH]n1)c1ccncc1 do in these assays?
ERp5 block: -5.2; FN deposition inh: 10.4; PvdQ acylase: -14.1; Env fusion inh: 3.5; Ecoli rRNA inh: -21.4*; PDI inh: -6.0

What do the screens show for `Cc1c(Cl)cccc1NC(=S)C(=C([O-])c1ccc(Cl)s1)[n+]1ccccc1`?
ERp5 block: -5.3; FN deposition inh: -6.6; PvdQ acylase: 0.0; Env fusion inh: -8.9; Ecoli rRNA inh: -11.2*; PDI inh: -4.4

How did CCC(=O)Nc1ccc2c(c1)C(=O)N(C)C[C@@H](OC)[C@H](C)CN(C(=O)CC)[C@@H](C)CO2 do in these assays?
ERp5 block: -0.2; FN deposition inh: -12.0; Env fusion inh: 59.4*[16.7 µM]; Ecoli rRNA inh: 3.3

Results for CN1CCN(c2ccccc2NC(=O)c2ccc(-c3ccccc3)cc2)CC1 ?
PvdQ acylase: -7.2; PDI inh: 4.5

How did COc1ccc(CC(=O)Nc2nccs2)cc1OC do in these assays?
FN deposition inh: -2.5; PvdQ acylase: -6.8; Env fusion inh: -1.8; PDI inh: 2.1

How did CCN1CCN(c2ccc(NC(=O)c3ccc([N+](=O)[O-])o3)cc2Cl)CC1 do in these assays?
ERp5 block: 4.9; FN deposition inh: -18.8; PvdQ acylase: -4.0; Env fusion inh: -435.1; Ecoli rRNA inh: -37.7*; PDI inh: -3.8

Results for COc1c(OC(C)=O)ccc(/C=C/c2ccc3ccccc3n2)c1[N+](=O)[O-] ?
ERp5 block: 2.6; PvdQ acylase: -8.1; Ecoli rRNA inh: -42.9*; PDI inh: 16.1

What do the screens show for `C[C@@H]1CCCCO[C@H](CN(C)Cc2ccc(C(F)(F)F)cc2)[C@@H](C)CN([C@@H](C)CO)C(=O)c2cc(NC(=O)c3ccccc3)ccc2O1`?
ERp5 block: -1.4; Env fusion inh: 14.5[16.7 µM]; Ecoli rRNA inh: -4.0

How did Cc1ccc(NC(=O)CN(C)CC(=O)Nc2ccc(N3CCOCC3)cc2)cc1F do in these assays?
ERp5 block: 10.9; PvdQ acylase: -26.1; Env fusion inh: -5.5; Ecoli rRNA inh: -21.4*; PDI inh: 1.7

How did CC(C)(C)N1C(=O)[C@H]2[C@@H](c3ccc(Br)cc3)N3C(=O)N(c4ccccc4)C(=O)[C@@]3(Cc3ccccc3)[C@H]2C1=O do in these assays?
ERp5 block: -0.1; FN deposition inh: -11.5; PvdQ acylase: -10.8; Env fusion inh: 67.5*; Ecoli rRNA inh: 3.6; PDI inh: 2.4

What do the screens show for `CC(C)CC#Cc1cnc2c(c1)C(=O)N([C@H](C)CO)C[C@@H](C)[C@@H](CN(C)C(=O)Cc1cccnc1)O2`?
ERp5 block: 4.2; FN deposition inh: -7.7; Env fusion inh: -6.2[16.7 µM]; Ecoli rRNA inh: -0.6

What do the screens show for `COc1ccc(NC(=O)Nc2ccc3c(c2)C(=O)N([C@@H](C)CO)C[C@H](C)[C@H](CN(C)C(=O)C2CCCCC2)OCCCC[C@@H](C)O3)cc1`?
ERp5 block: 5.7; Env fusion inh: 16.2[16.7 µM]; Ecoli rRNA inh: -0.3

Results for Cc1cccc(-c2n[nH]c(S(C)(=O)=O)c2C#N)c1 ?
ERp5 block: 4.8; FN deposition inh: 1.4; PvdQ acylase: -12.1; Env fusion inh: 1.9; Ecoli rRNA inh: -15.8; PDI inh: -31.5

How did CCCCNC(=O)N(O)C1N(/N=C/c2cccs2)C(=S)SC1(C)C (stereo unspecified) do in these assays?
ERp5 block: 6.0; FN deposition inh: -0.7; PvdQ acylase: -14.4; Env fusion inh: 66.9*; Ecoli rRNA inh: -16.4; PDI inh: 3.8

How did CC(=O)Nc1ccc2nc(-c3ccncc3)[nH]c2c1 do in these assays?
FN deposition inh: 1.1; PvdQ acylase: -4.8; Env fusion inh: -31.2; PDI inh: 5.3

Results for O=C(NCC[C@@H]1CC[C@H](NS(=O)(=O)c2cccc(F)c2)[C@H](CO)O1)C1CCOCC1 ?
ERp5 block: 4.7; Env fusion inh: 3.2[16.7 µM]; Ecoli rRNA inh: -2.3

How did Cc1onc(-c2ccccc2Cl)c1C(=O)Nc1nn[nH]n1 do in these assays?
ERp5 block: 3.7; PvdQ acylase: -1.3; Ecoli rRNA inh: -30.9*; PDI inh: -1.6

Results for O=C(NOCc1ccccc1)c1coc(-c2ccccc2)n1 ?
ERp5 block: 3.1; FN deposition inh: 2.8; PvdQ acylase: 6.0; Env fusion inh: -0.4; Ecoli rRNA inh: -26.4*; PDI inh: -5.6

How did CCOC(=O)CN(C)Cc1cn(C)nc1-c1ccc(Oc2ccccc2)cc1 do in these assays?
ERp5 block: -1.0; FN deposition inh: 4.2; PvdQ acylase: -13.8; Env fusion inh: -5.0; Ecoli rRNA inh: -19.5*; PDI inh: -1.5

How did CN(C)CCCN(C(=O)c1ccc(S(=O)(=O)N(C)Cc2ccccc2)cc1)c1nc2c(F)cccc2s1 do in these assays?
ERp5 block: -2.0; FN deposition inh: 8.2; PvdQ acylase: -1.3; Env fusion inh: 0.1; Ecoli rRNA inh: -32.9*; PDI inh: 2.1

How did COc1ccc(S(=O)(=O)N(C)C[C@@H]2Oc3ccc(NC(=O)Cc4cn(C)c5ccccc45)cc3CC(=O)N([C@@H](C)CO)C[C@H]2C)cc1 do in these assays?
ERp5 block: -4.8; Env fusion inh: -16.8[16.7 µM]; Ecoli rRNA inh: 2.6

What do the screens show for `CNC[C@H]1Oc2cc(C#Cc3ccccn3)ccc2S(=O)(=O)N([C@@H](C)CO)C[C@@H]1C`?
ERp5 block: 7.8; Env fusion inh: -51.1[16.7 µM]; Ecoli rRNA inh: 5.6

Results for CC[C@@H]1C/C=C\CCNC(=O)CCC(=O)N1 ?
FN deposition inh: -6.0; Ecoli rRNA inh: 0.9

Screens: PubChem BioAssay, Broad Institute
